From ChEMBL document CHEMBL1135423, “Acyl-protected hydroxylamines as spin label generators for EPR brain imaging” (J Med Chem, 2002)

Assays:
Assay type in all cases: ADME, organism-based
Mus musculus [1] = experiment: Biodistribution in mice as total concentration of both oxidized and reduced forms in heart tissues, animals were sacrificed 60 minutes after dosing, in DMSO sol.; conditions: in vivo, 1 h
Outline: (§1)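 Female C3H HenMTV⁻ mice (6-8 weeks old, 22-25 g; three per time point) were given an ip injection of 500 µL of 40 mM compound. They were euthanized at 10 or 60 min. Brain, heart, liver, kidney, spleen and blood were excised and each homogenized in ice-cold PBS. One half of each homogenate received K₃[Fe(CN)₆] (final 1 mM) to oxidize hydroxylamine to nitroxide. Total nitroxide plus hydroxylamine was read from EPR signal intensity.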

Mus musculus [2] = experiment: Biodistribution in mice as total concentration of both oxidized and reduced forms in heart tissues, animals were sacrificed 10 minutes after dosing, in DMSO sol.; conditions: in vivo; outline: as §1
Mus musculus [3] = experiment: Biodistribution of compound (oxidized form) in heart tissue, animals were sacrificed 10 minutes after dosing, in DMSO sol.; conditions: in vivo
Outline: (§2)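 In female C3H HenMTV⁻ mice (6-8 weeks, 22-25 g; three per time point), compound was injected ip as 500 µL of 40 mM solution. Animals were killed 10 or 60 min later. Brain, heart, liver, kidney, spleen and blood were removed and each homogenized in ice-cold PBS. Nitroxide (oxidized form) was quantified by EPR signal intensity in the half of each homogenate not treated with ferricyanide.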

Mus musculus [4] = experiment: Biodistribution in mice as total concentration of both oxidized and reduced forms in spleen and animals were sacrificed 10 minutes after ip administration in DMSO solution; conditions: in vivo; outline: as §1
Mus musculus [5] = experiment: Biodistribution of compound (oxidized form) in liver tissue, animals were sacrificed 10 minutes after dosing, in DMSO sol.; conditions: in vivo; outline: as §2
Mus musculus [6] = experiment: Biodistribution in mice as total concentration of both oxidized and reduced forms in brain tissues, animals were sacrificed 60 minutes after dosing, in DMSO sol.; conditions: in vivo, 1 h; outline: as §1
Mus musculus [7] = experiment: Biodistribution in mice as total concentration of both oxidized and reduced forms in kidney tissues, animals were sacrificed 60 minutes after dosing, in DMSO sol.; conditions: in vivo, 1 h; outline: as §1
Mus musculus [8] = experiment: Biodistribution in mice as total concentration of both oxidized and reduced forms in spleen tissues, animals were sacrificed 60 minutes after dosing, in DMSO sol.; conditions: in vivo, 1 h; outline: as §1
Mus musculus [9] = experiment: Biodistribution of compound (oxidized form) in liver tissues, animals were sacrificed 60 minutes after dosing, in DMSO sol.; conditions: in vivo, 1 h; outline: as §2
Mus musculus [10] = experiment: Biodistribution of compound (oxidized form) in spleen tissues, animals were sacrificed 60 minutes after dosing, in DMSO sol.; conditions: in vivo, 1 h; outline: as §2
Mus musculus [11] = experiment: Biodistribution of compound (oxidized form) in brain tissue, animals were sacrificed 10 minutes after dosing, in DMSO sol.; conditions: in vivo; outline: as §2
Mus musculus [12] = experiment: Biodistribution of compound (oxidized form) in heart tissue, animals were sacrificed 60 minutes after dosing, in DMSO sol.; conditions: in vivo, 1 h; outline: as §2
Mus musculus [13] = experiment: Biodistribution of compound (oxidized form) in kidney tissue, animals were sacrificed 60 minutes after dosing, in DMSO sol.; conditions: in vivo, 1 h; outline: as §2
Mus musculus [14] = experiment: Biodistribution of compound (oxidized form) in brain tissue, animals were sacrificed 60 minutes after dosing, in DMSO sol.; conditions: in vivo, 1 h; outline: as §2
Mus musculus [15] = experiment: Biodistribution in mice as total concentration of both oxidized and reduced forms in liver tissues, animals were sacrificed 60 minutes after dosing, in DMSO sol.; conditions: in vivo, 1 h; outline: as §1
Mus musculus [16] = experiment: Biodistribution of compound (total concentration of both oxidized and reduced forms) in brain tissues, animals were sacrificed 10 minutes after dosing, in DMSO; conditions: in vivo
Outline: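 Female C3H HenMTV⁻ mice (6-8 weeks old, 22-25 g; three per time point) got one i.p. injection of 500 µL of 40 mM compound. They were euthanized at 10 or 60 min. Organs and blood were excised and homogenized separately in ice-cold PBS. One half of each homogenate received K₃[Fe(CN)₆] (final 1 mM) to oxidize hydroxylamine. Total nitroxide plus hydroxylamine was quantified by EPR signal intensity.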

Mus musculus [17] = experiment: Biodistribution of compound (oxidized form) in kidney tissue, animals were sacrificed 10 minutes after dosing, in DMSO sol.; conditions: in vivo; outline: as §2
Mus musculus [18] = experiment: Biodistribution in mice as total concentration of both oxidized and reduced forms in liver and animals were sacrificed 10 minutes after dosing, in DMSO sol.; conditions: in vivo; outline: as §1
Mus musculus [19] = experiment: Biodistribution in mice as total concentration of both oxidized and reduced forms in kidney and animals were sacrificed 10 minutes after dosing, in DMSO sol.; conditions: in vivo; outline: as §1
Mus musculus [20] = experiment: Biodistribution in mice as total concentration of both oxidized and reduced forms in blood tissues, animals were sacrificed 60 minutes after dosing, in DMSO sol.; conditions: in vivo, 1 h; outline: as §1
Mus musculus [21] = experiment: Biodistribution of compound (oxidized form) in blood tissue, animals were sacrificed 10 minutes after dosing, in DMSO sol.; conditions: in vivo; outline: as §2
Mus musculus [22] = experiment: Biodistribution in mice as total concentration of both oxidized and reduced forms in blood and animals were sacrificed 10 minutes after ip administration in DMSO solution; conditions: in vivo; outline: as §1
Mus musculus [23] = experiment: Biodistribution of compound (oxidized form) in spleen tissue, animals were sacrificed 10 minutes after dosing, in DMSO sol.; conditions: in vivo; outline: as §2
Mus musculus [24] = experiment: Biodistribution of compound (oxidized form) in blood tissues, animals were sacrificed 60 minutes after dosing, in DMSO sol.; conditions: in vivo, 1 h; outline: as §2

- Biodistribution (Mus musculus [1]): 25 nM (g of tissue)-1
- Biodistribution (Mus musculus [2]): 10 nM (g of tissue)-1
- Biodistribution (Mus musculus [3]): 0 nM (g of tissue)-1
- Biodistribution (Mus musculus [4]): 100 nM (g of tissue)-1
- Biodistribution (Mus musculus [5]): 0 nM (g of tissue)-1
- Biodistribution (Mus musculus [6]): 25 nM (g of tissue)-1
- Biodistribution (Mus musculus [7]): 25 nM (g of tissue)-1
- Biodistribution (Mus musculus [8]): 25 nM (g of tissue)-1
- Biodistribution (Mus musculus [9]): 0 nM (g of tissue)-1
- Biodistribution (Mus musculus [10]): 0 nM (g of tissue)-1
- Biodistribution (Mus musculus [11]): 2 nM (g of tissue)-1
- Biodistribution (Mus musculus [12]): 0 nM (g of tissue)-1
- Biodistribution (Mus musculus [13]): 0 nM (g of tissue)-1
- Biodistribution (Mus musculus [14]): 5 nM (g of tissue)-1
- Biodistribution (Mus musculus [15]): 30 nM (g of tissue)-1
- Biodistribution (Mus musculus [16]): 0 nM (g of tissue)-1
- Biodistribution (Mus musculus [17]): 0 nM (g of tissue)-1
- Biodistribution (Mus musculus [18]): 50 nM (g of tissue)-1
- Biodistribution (Mus musculus [19]): 400 nM (g of tissue)-1
- Biodistribution (Mus musculus [20]): 25 nM (g of tissue)-1
- Biodistribution (Mus musculus [21]): 0 nM (g of tissue)-1
- Biodistribution (Mus musculus [22]): 100 nM (g of tissue)-1
- Biodistribution (Mus musculus [23]): 0 nM (g of tissue)-1
- Biodistribution (Mus musculus [24]): 0 nM (g of tissue)-1
Structure (SMILES): COC(=O)C1CC(C)(C)N(OC(C)=O)C(C)(C)C1
